Legend:
[1] = molecular target: Adenosine receptor A2a (Homo sapiens) (UniProt P29274); experiment: Inhibition of [3H]CGS21680 binding to human adenosine A2A receptor at 0.01 umol/L by scintillation counting
In short: (§1)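 Membranes from cells transfected with human A2A receptor, diluted 20-fold in 50 mmol/L Tris pH 7.4 with 120 mmol/L NaCl, 5 mmol/L KCl, 10 mmol/L MgCl2, 2 mmol/L CaCl2 and 2 U/mL adenosine deaminase. Incubated with [3H]CGS21680 (final 75 nmol/L) and test drug, 25 °C for 90 min. Filtered through 0.5% polyethyleneimine-treated filters, then scintillation counted. Nonspecific binding with 50 µmol/L NECA. Triplicate average.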

[2] = molecular target: Adenosine receptor A2a (Homo sapiens) (UniProt P29274); experiment: Inhibition of [3H]CGS21680 binding to human adenosine A2A receptor at 0.1 umol/L by scintillation counting; in short: as §1
Mus musculus = experiment: Antiparkinsonian effect in mouse assessed as inhibition of CGS-21680-induced catalepsy at 10 mg/kg, po; assay type: functional
In short: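 Compounds were given orally at 10 mg/kg to mice. Catalepsy was induced with CGS, and inhibition of catalepsy is expressed as %.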

[3] = molecular target: Adenosine receptor A2a (Homo sapiens) (UniProt P29274); experiment: Inhibition of [3H]CGS21680 binding to human adenosine A2A receptor at 1 umol/L by scintillation counting; in short: as §1
[4] = Intrinsic clearance in rat liver microsomes; assay type: ADME, Microsome
In short: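 Rat liver microsomal incubations gave the apparent intrinsic clearance (CL_int). This was corrected for the free fraction of compound in the incubation to give CL_int/f_m.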

[5] = molecular target: T1, Adenosine receptor A1 (Homo sapiens) (UniProt P30542); experiment: Antagonist activity at human adenosine A1 receptor at 1 umol/L; assay type: functional
T1 sequence (whole entry): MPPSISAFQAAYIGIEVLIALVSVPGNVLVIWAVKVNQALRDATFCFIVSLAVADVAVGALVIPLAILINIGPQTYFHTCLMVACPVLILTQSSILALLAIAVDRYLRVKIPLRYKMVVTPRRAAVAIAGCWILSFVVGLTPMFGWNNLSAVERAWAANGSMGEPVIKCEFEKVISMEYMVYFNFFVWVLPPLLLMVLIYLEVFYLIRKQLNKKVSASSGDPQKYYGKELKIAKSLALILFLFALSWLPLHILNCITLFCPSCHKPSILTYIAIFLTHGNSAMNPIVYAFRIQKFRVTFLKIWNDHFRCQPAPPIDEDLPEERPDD

[6] = molecular target: T1, Adenosine receptor A1 (Homo sapiens); experiment: Antagonist activity at human adenosine A1 receptor at 10 umol/L; assay type: functional
[7] = molecular target: T2, Adenosine receptor A2b (Homo sapiens) (UniProt P29275); experiment: Antagonist activity at human adenosine A2B receptor at 1 umol/L; assay type: functional
T2 sequence (whole entry): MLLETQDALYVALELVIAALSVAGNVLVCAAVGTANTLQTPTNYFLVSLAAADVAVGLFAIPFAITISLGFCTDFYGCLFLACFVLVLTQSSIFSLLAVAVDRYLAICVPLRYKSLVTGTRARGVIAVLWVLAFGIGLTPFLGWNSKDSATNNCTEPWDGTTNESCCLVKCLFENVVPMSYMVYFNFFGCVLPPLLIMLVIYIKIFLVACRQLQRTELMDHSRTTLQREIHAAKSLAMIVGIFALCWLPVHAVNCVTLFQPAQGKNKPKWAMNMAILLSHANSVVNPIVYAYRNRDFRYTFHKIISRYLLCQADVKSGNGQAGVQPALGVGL

[8] = molecular target: T2, Adenosine receptor A2b (Homo sapiens); experiment: Antagonist activity at human adenosine A2B receptor at 10 umol/L; assay type: functional

Sequence of Adenosine receptor A2a (Homo sapiens) (P29274 whole entry): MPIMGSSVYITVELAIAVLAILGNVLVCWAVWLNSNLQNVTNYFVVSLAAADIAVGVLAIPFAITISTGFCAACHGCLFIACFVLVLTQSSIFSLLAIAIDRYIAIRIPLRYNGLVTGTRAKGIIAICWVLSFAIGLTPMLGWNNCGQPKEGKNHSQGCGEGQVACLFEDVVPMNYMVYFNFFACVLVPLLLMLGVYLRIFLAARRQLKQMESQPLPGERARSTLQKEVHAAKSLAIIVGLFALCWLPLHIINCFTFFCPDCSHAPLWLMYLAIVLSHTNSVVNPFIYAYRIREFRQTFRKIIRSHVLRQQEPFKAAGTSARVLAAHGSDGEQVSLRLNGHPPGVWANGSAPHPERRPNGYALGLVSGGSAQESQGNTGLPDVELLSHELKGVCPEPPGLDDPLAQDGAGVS

Compound | inhibition [1] [%] | inhibition [2] [%] | inhibition [3] [%] | CLint scaled [4] [L/h/kg] | inhibition [5] [%] | inhibition [6] [%] | inhibition [7] [%] | inhibition [8] [%] | inhibition in vivo at 10 mg/kg (Mus musculus) [%]
COc1ccc(-c2ccccc2)c2cc(NC(=O)Oc3ccccc3)oc12 | 23 | 65 | – | – | – | – | – | – | 34
COc1ccc(-c2csc(-c3ccc(C)nc3)n2)c2cc(C(=O)Nc3ccc(F)cc3)oc12 | 17 | 6 | 4 | – | – | – | – | – | –
COc1ccc(-c2csc(C)n2)c2cc(C(=O)Nc3ccc(F)cc3)oc12 | 1 | 15 | 60 | – | – | – | – | – | –
COC(=O)c1ccc(OC)c2oc(C(=O)Nc3ccc(OC)cc3)cc12 | – | 53 | 91 | – | – | – | – | – | –
COC(=O)Nc1cc2c(-c3ccccc3)ccc(OC)c2o1 | 28 | 85 | – | – | – | – | – | – | 86
COc1ccc(-c2ccccc2)c2cc(C(=O)Nc3ccncc3)sc12 | 11 | 31 | – | – | – | – | – | – | –
COC(=O)c1ccc(OC)c2oc(C(=O)Nc3ccccc3)cc12 | 6 | 49 | 86 | 45.5 | – | – | – | – | –
COc1ccc(-c2ccccc2)c2cc(NC(=O)Oc3ccc(F)cc3)oc12 | 11 | 32 | – | – | – | – | – | – | –
COc1ccc(-c2ccccc2)c2cc(C(=O)NN3CCOCC3)oc12 | 39 | 81 | 103 | 1.22 | 37 | 82 | 81 | 98 | 78
COc1ccc(NC(=O)c2cc3c(-c4csc(-c5ccccc5)n4)ccc(OC)c3o2)cc1 | 6 | 11 | – | – | – | – | – | – | –
COc1ccc(-c2ccccc2)c2cc(NC(C)=O)oc12 | 62 | 91 | – | – | – | – | – | – | 28
CNC(=O)c1cc2c(-c3ccccc3)ccc(OC)c2o1 | 57 | 88 | – | – | – | – | – | – | 18
COC(=O)c1ccc(OC)c2oc(C(=O)Nc3cccc(F)c3)cc12 | 14 | 58 | 86 | – | – | – | – | – | 48
COc1ccc(-c2ccccc2)c2cc(NC(=O)Nc3ccc(F)cc3)oc12 | 22 | 37 | – | – | – | – | – | – | –
COC(=O)c1ccc(OC)c2oc(C(=O)Nc3ccc(Cl)cc3)cc12 | 1 | 43 | 77 | – | – | – | – | – | –
COc1ccc(-c2ccccc2)c2cc(C(=O)Nc3c(Cl)cncc3Cl)oc12 | 83 | 101 | – | – | – | – | – | – | 74

Continued, in another order:

inhibition [1] [%] | inhibition [2] [%] | inhibition [3] [%] | CLint scaled [4] [L/h/kg] | inhibition [5] [%] | inhibition [6] [%] | inhibition [7] [%] | inhibition [8] [%] | Compound | inhibition in vivo at 10 mg/kg (Mus musculus) [%]
8 | 33 | – | – | – | – | – | – | COc1ccc(-c2ccc(Cl)cc2)c2cc(C(=O)Nc3ccc(Cn4ccnc4)cc3)oc12 | –
– | -2 | -8 | – | – | – | – | – | CCOC(=O)c1ccc(-c2ccc(OC)c3oc(C(=O)Nc4ccccc4)cc23)cc1 | –
24 | 64 | 95 | 156 | 9 | 10 | 1 | 1 | COc1ccc(-c2ccccc2)c2cc(C(=O)Nc3ccc(Cn4ccnc4)cc3)oc12 | 12
13 | 49 | 67 | – | – | – | – | – | COc1ccc(-c2ccccc2)c2cc(C(=O)Nc3ccc(F)cc3)oc12 | –
24 | 63 | 90 | – | -4 | – | – | 4 | COc1ccc(-c2ccc(OC)c3oc(C(=O)Nc4ccc(Cn5ccnc5)cc4)cc23)cc1 | 54
25 | 20 | – | – | – | – | – | – | COc1ccc(-c2ccccc2)c2cc(C(=O)Nc3ccc(Cn4ccnc4)cc3)sc12 | –
18 | 28 | – | – | – | – | – | – | COc1ccc(-c2ccc(Cl)cc2)c2cc(C(=O)Nc3ccncc3)oc12 | –
– | – | 100 | 34.8 | 20 | 77 | 21 | 58 | COc1ccc(-c2ccccc2)c2cc(C(=O)Nc3ccncc3)oc12 | 40
12 | 23 | 20 | – | – | – | – | – | COc1ccc(-c2csc(-c3ccc(C)nc3)n2)c2cc(C(=O)Nc3ccc(Cn4ccnc4)cc3)oc12 | –
40 | 80 | 98 | – | – | – | – | – | COC(=O)c1ccc(OC)c2oc(C(=O)Nc3ccc(Cn4ccnc4)cc3)cc12 | 0

From ChEMBL document CHEMBL1159038, “Synthetic studies on selective adenosine A2A receptor antagonists: synthesis and structure-activity relationships of novel benzofuran derivatives” (Bioorg Med Chem Lett, 2010)
